HCV NS3 hel inh = blocks Hepatitis C virus NS3 helicase unwinding; NS3 helicase DNA unwinding, Cy5 molecular beacon fluorescence; 290,000 tested, 0.56% active; inhibition, % at 10.9 µM;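 active = inhibition above the mean of all tested compounds plus 3 SD, set per campaign, cut at about 35% in these data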
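Measured by: Cy5 fluorescence, 0 and 60 min reads / Assay system: NS3 helicase fragment of HCV / Control set: low DMSO, high thioflavine S at 110 µM / Times: 1 h reaction at 25 °C, ATP-initiated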
HSF1 inh = HSF1 inhibition | NIH3T3-HGL HSE-luciferase, MG132-induced, luminescence 8 h; active compounds read low | activity change, negative = inhibition, % at 7.5 µM (by protocol) | 300,000 tested, 0.77% active | AID 2098;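 active = more than half of replicate wells show activity change below -50%, luminescence cut by over half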;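 note: luciferase reports HSF-1 transcriptional activity via heat shock element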
HSP90 inh = HSP90 refolding inhibition in rabbit reticulocyte lysate; luciferase refolding luminescence, 3 h; inhibition, % at 5.6 µM; 290,000 tested, 0.91% active;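 active = inhibition above the screen-wide mean plus 3 SD, computed separately per campaign, cut at about 16% in these data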;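 note: inhibitors lower the luminescence because luciferase stays unfolded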
HSF-1 act = increases HSF-1 driven luciferase reporter signal; NIH3T3-HGL HSF-1 luciferase reporter, MG132, 8 h; 100% = twice DMSO control signal; activation, % at 9 µM; 300,000 tested, 1.7% active;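 active = mean replicate activation of at least 50% with a set share of replicates each reaching 50%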
Lipid droplet = modulators of hepatic lipid droplet formation. inhibition, % at 6.5 µM. AML12 mouse hepatocytes, oleate lipid droplets, BODIPY imaging. 240,000 tested, 0.4% active;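 active = lipid droplet intensity inhibited by at least 50%, with more than 500 cells counted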
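Material – mouse AML12 hepatocyte cell line, fixed after treatment · Compound dosing – one dose, 6.5 µM compound · Times – compound with oleate, overnight · Measured by – Image-based BODIPY and DAPI two-channel analysis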
NS3 helicase cf = HCV NS3 helicase inhibition, confirmation assay; 1,600 tested, 31% active; shares compounds with HCV NS3 hel inh; NS3 helicase DNA unwinding, Cy5 molecular beacon fluorescence; inhibition, % at 10.9 µM; AID 1943;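 active = inhibition above the mean of all tested compounds plus 3 SD, cutoff set per campaign, cut at about 36% in these data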
DNA FID counter = intercalator displacement, NS3 helicase counter-screen | inhibition, % at 7.9 µM | AID 1945 | DNA fluorescent intercalator displacement, fluorescence | shares compounds with HCV NS3 hel inh | 1,600 tested, 4% active; in the data active = inhibition above about 37%;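 note: higher means more displacement of ethidium bromide from the DNA hairpin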
Of the large screens only hits and unclear results are named; the others gave an inactive call (follow-up assays come after a bar, where shown). Sampled rows, rich in hits. Any-hit rate of the full collection: about 3.8%.

C=CCN1C(=O)/C(=C/c2cccs2)C(=O)NC1=S	none
CN1CCN(C(=O)Cc2nc3ccccc3[nH]2)CC1	none (no result: Lipid droplet)
Fc1cccc(F)c1-c1nc(-c2ccc(Cl)cc2)no1	none
CN1CCN(c2nc([N+](=O)[O-])nn2C)CC1	none
COc1ccc(-c2nc3ccccc3c(=O)n2-c2cccnc2)cc1	HSF1 inh -68.8 (no result: Lipid droplet)
O=C(c1ccccc1)c1cn(CC(=O)N2CCCC2)c2ccccc12	none (no result: Lipid droplet)
CCc1ccc(N2C(=O)NC(=O)/C(=C/c3cccn3CCOc3ccc(C(C)CC)cc3)C2=O)cc1 (configuration not stated)	HSP90 inh 29.4
CC(=O)OC1N=C(c2ccccc2)c2cc(Br)ccc2N(C)C1=O (configuration not stated)	none (no result: Lipid droplet)
CCCc1cc(=O)oc2cc(OCC(=O)N3CCC(C(=O)O)(c4ccccc4)CC3)ccc12	HCV NS3 hel inh 49 | NS3 helicase cf inactive | DNA FID counter inactive
Cc1cc(/C=C2/C(=O)NC(=O)N(Cc3ccco3)C2=O)c(C)n1-c1ccccc1	HCV NS3 hel inh 49.8 | NS3 helicase cf inactive | DNA FID counter inactive
Cn1c(O)c(C=NCCN2CCN(C(=O)Nc3ccccc3)CC2)c(=O)n(C)c1=O	none
O=C(N/N=C/c1c(O)n(CCc2ccc(F)cc2)c(=O)[nH]c1=O)c1ccncc1	HCV NS3 hel inh 38 | NS3 helicase cf inactive | DNA FID counter inactive
CCN1C(=O)C(=C/C=C/c2ccco2)C(=O)N(CC)C1=S	HCV NS3 hel inh 39.1 | NS3 helicase cf 75.3 | DNA FID counter inactive
O=C1NC(=S)N(c2ccccc2)C(=O)/C1=C/c1ccco1	HCV NS3 hel inh 41 | NS3 helicase cf 69 | DNA FID counter inactive
Cc1ccc(C)c(NC(=O)CCNC(=O)N2C[C@H]3C[C@@H](C2)c2cccc(=O)n2C3)c1	none
O=C(O)c1cccc2c1NC(C(=O)O)C1CC(Sc3ccccc3[N+](=O)[O-])C(Cl)C21 (configuration not stated)	none (no result: HSF1 inh, HSF-1 act)
COC(=O)C1=C(c2cc3ccccc3o2)C[C@@H]2CC[C@H]1N2C(=O)N1CCCC1	none (no result: HCV NS3 hel inh, HSP90 inh, Lipid droplet)
COC(=O)C(O)(c1c(C)[nH]n(-c2ccccc2)c1=O)C(F)(F)F (configuration not stated)	none (no result: Lipid droplet)
COc1cccc(N2C(=O)/C(=C/c3ccc(C)o3)C(=O)NC2=S)c1	HCV NS3 hel inh 36 | NS3 helicase cf 59 | DNA FID counter inactive
COc1ccccc1/C=C1\C(=O)NC(=S)N(c2ccccc2)C1=O	none
CC(=O)c1ccc2c(c1)C1C(Cl)C(Sc3ccccc3[N+](=O)[O-])CC1C(C(=O)O)N2 (configuration not stated)	HCV NS3 hel inh 41 (no result: HSF1 inh, HSF-1 act) | NS3 helicase cf 52 | DNA FID counter inactive
COc1ccc(-c2cc(=Nc3ccccc3)c3cc(C)ccc3o2)cc1	HSF-1 act 66.3
CCn1c(O)c(C=Nc2ccc(N3CCOCC3)cc2)c(=O)n(CC)c1=S	HCV NS3 hel inh 40 (no result: Lipid droplet) | NS3 helicase cf inactive | DNA FID counter inactive
CN(C)c1ccc(/C=C2/C(=O)NC(=O)N(Cc3ccco3)C2=O)cc1	none
CCCCCn1c(=O)c(C(=O)Nc2ncccc2C)c(O)c2ccccc21	none
CC(C)n1c(=O)c(C=Nc2ccc(F)cc2)c(O)n(Cc2ccco2)c1=O	HCV NS3 hel inh 48 (no result: HSF1 inh, HSF-1 act) | NS3 helicase cf inactive | DNA FID counter inactive
CN(C)[C@@H]1C(=O)C(C(N)=O)=C(O)[C@@]2(O)C(=O)C3=C(O)c4c(O)ccc(Cl)c4[C@@](C)(O)[C@H]3C[C@@H]12	HCV NS3 hel inh 48 | NS3 helicase cf inactive | DNA FID counter inactive
O=C1NC(=S)N(Cc2ccco2)C(=O)/C1=C\c1cccs1	HCV NS3 hel inh 51.6 (no result: HSF1 inh, HSF-1 act) | NS3 helicase cf 77.1 | DNA FID counter inactive
CCOC(=O)c1[nH]c2ccc(OC)cc2c1C(SCC(=O)O)c1ccc(C(F)(F)F)cc1 (configuration not stated)	none (no result: Lipid droplet)
O=C(Nc1ccc(Cl)cc1C(=O)c1ccccc1Cl)c1ccco1	none (no result: Lipid droplet)

Source: PubChem
